The record followed here is ChEMBL document CHEMBL1152126 (Bioorg Med Chem, 2008).

The source made the active and inactive calls. No cut-off for these calls is given here.

One test has as its target T1, Interstitial collagenase (Homo sapiens, UniProt P03956).
T1 sequence (P03956 whole entry): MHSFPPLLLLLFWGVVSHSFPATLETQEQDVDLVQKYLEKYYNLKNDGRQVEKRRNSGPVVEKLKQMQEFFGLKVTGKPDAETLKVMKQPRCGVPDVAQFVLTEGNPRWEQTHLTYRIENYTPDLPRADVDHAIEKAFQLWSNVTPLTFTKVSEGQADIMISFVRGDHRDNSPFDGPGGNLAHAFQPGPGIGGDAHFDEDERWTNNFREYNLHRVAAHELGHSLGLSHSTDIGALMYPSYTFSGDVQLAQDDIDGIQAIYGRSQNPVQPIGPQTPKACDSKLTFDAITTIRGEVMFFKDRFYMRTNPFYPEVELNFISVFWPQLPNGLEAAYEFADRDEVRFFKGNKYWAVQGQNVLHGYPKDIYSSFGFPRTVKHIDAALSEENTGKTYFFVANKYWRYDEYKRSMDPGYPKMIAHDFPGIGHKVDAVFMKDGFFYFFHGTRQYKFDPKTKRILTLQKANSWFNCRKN
Description: Inhibition of human recombinant pro-MMP1 by spectrofluorimeter.

The target in test [1] is Matrix metalloproteinase-14 (Homo sapiens, UniProt P50281). Description: Inhibition of human recombinant MMP14 catalytic domain by spectrofluorimeter. In outline: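 Human recombinant MT1-MMP catalytic domain at 1–2 nM in 50 mM Tris–HCl pH 7.5, 150 mM NaCl, 5 mM CaCl₂ at 25 °C. Inhibitors at 5–7 concentrations preincubated with enzyme for 30 min, then quenched fluorogenic peptide substrate added. Percent inhibition measured in triplicate within a 20–80% inhibition range.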

The target in test [2] is 72 kDa type IV collagenase (Homo sapiens, UniProt P08253). Description: Inhibition of human recombinant pro-MMP2 by spectrofluorimeter. The method in brief:
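Pro-MMP-2 activated with […], 37 °C, 2 h. Assay: 1–2 nM enzyme in 50 mM Tris–HCl pH 7.5, 150 mM NaCl, 5 mM CaCl₂, 25 °C; 30 min inhibitor preincubation, then quenched fluorogenic substrate.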

The target in test [3] is Matrix metalloproteinase-9 (Homo sapiens, UniProt P14780). The experiment in a line: Inhibition of human recombinant pro-MMP9 by spectrofluorimeter. The method in brief:
(§1)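 Pro-enzymes (human recombinant) freshly activated with […] at 37 °C for 2 h. Activated MMP at 1–2 nM in 50 mM Tris–HCl pH 7.5, 150 mM NaCl, 5 mM CaCl₂ at 25 °C, preincubated 30 min with inhibitor before quenched fluorogenic substrate. Percent inhibition from triplicates at 5–7 concentrations within the 20–80% range.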

The next test has as its target Stromelysin-1 (Homo sapiens, UniProt P08254). Description: Inhibition of human recombinant MMP3 catalytic domain by spectrofluorimeter. In outline:
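MMP-3 human recombinant catalytic domain (1–2 nM) was assayed in 50 mM Tris–HCl pH 7.5, 5 mM CaCl₂, […] at 25 °C. Enzyme and inhibitor were preincubated for 30 min before quenched fluorogenic substrate was added. Triplicate percent inhibition was taken at 5–7 inhibitor concentrations spanning 20–80% inhibition.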

A further test concerns the target T2, Matrilysin (Homo sapiens, UniProt P09237).
T2 sequence (P09237 whole entry): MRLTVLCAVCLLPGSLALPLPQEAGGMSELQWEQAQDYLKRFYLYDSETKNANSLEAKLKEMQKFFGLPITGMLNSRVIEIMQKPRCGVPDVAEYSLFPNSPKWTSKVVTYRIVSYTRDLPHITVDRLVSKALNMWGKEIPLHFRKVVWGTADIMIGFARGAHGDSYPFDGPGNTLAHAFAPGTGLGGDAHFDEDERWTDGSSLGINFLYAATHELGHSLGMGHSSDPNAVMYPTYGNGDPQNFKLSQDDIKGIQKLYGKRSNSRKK
The experiment in a line: Inhibition of human recombinant pro-MMP7 by spectrofluorimeter. In outline:
as §1

Another test is filed under the species Homo sapiens. Description: Selectivity ratio of IC50 for human recombinant pro-MMP2 to IC50 for human recombinant pro-MMP1.

In general, IC50 refers to the concentration needed to halve the response being measured. Broadly, the Ki is the equilibrium dissociation constant of an inhibitor or competing ligand from its target.

Chain of 72 kDa type IV collagenase (P08253 whole entry): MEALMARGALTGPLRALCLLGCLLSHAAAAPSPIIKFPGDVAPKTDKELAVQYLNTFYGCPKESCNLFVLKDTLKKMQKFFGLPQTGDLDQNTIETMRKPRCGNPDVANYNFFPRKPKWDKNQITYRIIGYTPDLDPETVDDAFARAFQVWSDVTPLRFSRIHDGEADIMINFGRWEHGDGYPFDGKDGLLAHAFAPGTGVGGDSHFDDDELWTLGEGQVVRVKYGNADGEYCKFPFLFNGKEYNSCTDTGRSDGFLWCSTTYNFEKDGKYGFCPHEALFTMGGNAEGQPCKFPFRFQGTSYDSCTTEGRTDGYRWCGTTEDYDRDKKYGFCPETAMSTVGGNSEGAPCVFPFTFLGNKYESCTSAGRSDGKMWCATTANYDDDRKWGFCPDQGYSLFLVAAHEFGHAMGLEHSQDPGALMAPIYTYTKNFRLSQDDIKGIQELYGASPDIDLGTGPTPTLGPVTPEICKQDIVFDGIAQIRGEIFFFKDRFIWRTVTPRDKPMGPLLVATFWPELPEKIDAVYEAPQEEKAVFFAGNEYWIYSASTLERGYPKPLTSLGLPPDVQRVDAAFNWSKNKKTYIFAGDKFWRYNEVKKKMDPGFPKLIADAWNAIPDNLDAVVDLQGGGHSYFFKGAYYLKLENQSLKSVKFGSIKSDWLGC
Chain of Stromelysin-1 (P08254 whole entry, the tested form may be a part): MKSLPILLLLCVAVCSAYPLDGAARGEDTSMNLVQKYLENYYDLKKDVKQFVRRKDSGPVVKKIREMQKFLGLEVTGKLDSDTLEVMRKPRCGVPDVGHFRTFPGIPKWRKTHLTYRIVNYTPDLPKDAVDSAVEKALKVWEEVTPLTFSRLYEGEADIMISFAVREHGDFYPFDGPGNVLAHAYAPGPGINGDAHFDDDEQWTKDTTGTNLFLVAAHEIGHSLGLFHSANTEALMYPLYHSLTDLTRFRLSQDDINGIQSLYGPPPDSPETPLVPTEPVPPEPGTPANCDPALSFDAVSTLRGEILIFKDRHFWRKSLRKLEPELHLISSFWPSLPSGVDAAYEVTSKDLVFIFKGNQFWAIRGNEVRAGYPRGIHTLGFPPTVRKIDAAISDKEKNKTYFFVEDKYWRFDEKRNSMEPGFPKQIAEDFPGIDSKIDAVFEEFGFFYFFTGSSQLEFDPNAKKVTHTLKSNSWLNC
Chain of Matrix metalloproteinase-9 (P14780 whole entry): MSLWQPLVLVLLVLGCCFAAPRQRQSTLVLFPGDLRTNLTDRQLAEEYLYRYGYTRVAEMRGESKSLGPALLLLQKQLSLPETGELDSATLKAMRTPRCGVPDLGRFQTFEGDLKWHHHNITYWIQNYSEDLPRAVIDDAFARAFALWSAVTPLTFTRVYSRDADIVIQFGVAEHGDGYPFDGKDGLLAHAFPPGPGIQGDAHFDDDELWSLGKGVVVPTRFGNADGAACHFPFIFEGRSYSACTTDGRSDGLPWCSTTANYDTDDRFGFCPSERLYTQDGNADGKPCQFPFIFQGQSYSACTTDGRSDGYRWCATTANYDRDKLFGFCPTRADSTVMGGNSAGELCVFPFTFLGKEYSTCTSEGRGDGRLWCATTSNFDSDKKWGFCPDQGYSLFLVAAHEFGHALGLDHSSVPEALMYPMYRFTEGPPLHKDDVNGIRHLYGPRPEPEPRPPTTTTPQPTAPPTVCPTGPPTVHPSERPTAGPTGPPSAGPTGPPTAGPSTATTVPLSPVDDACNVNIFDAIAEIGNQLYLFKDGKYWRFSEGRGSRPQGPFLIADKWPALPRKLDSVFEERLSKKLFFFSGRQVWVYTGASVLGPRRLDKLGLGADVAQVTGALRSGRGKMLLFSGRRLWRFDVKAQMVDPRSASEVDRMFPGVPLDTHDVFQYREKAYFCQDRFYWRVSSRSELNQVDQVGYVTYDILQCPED

Turning to `CNC(=O)[C@H](Cc1c[nH]c2ccccc12)NC(=O)[C@@H](CC(=O)NNS(C)(=O)=O)CC(C)C`, the values for the IC50 (at Interstitial collagenase; in test [1]; in test [2]) were 5.6 µM, 3.7 µM and 0.74 µM, respectively.
For `CNC(=O)[C@H](Cc1c[nH]c2ccccc12)NC(=O)[C@@H](CC(=O)NNS(=O)(=O)c1c(C(C)C)cc(C(C)C)cc1C(C)C)CC(C)C` the same measures were 4 µM, 3.1 µM and 0.1 µM.
Regarding `CNC(=O)[C@H](Cc1c[nH]c2ccccc12)NC(=O)[C@@H](CC(=O)NNS(=O)(=O)c1ccc2ccccc2c1)CC(C)C`, the IC50 in test [3] was 0.011 µM; at Stromelysin-1, 1.4 µM; on Interstitial collagenase it was 0.15 µM; at Matrilysin, 6.15 µM; in test [1] it was 10 µM; in test [2], 0.037 µM.
Take `CNC(=O)[C@H](Cc1c[nH]c2ccccc12)NC(=O)[C@@H](CC(=O)NNS(=O)(=O)c1ccccc1N)CC(C)C`: the IC50 amounted to 0.093 µM at Interstitial collagenase, 0.73 µM in test [1] and 0.092 µM in test [2].
For `CNC(=O)[C@H](Cc1c[nH]c2ccccc12)NC(=O)[C@@H](CC(=O)NNc1ccc([N+](=O)[O-])cc1[N+](=O)[O-])CC(C)C` the same measures were greater than 10 µM, greater than 10 µM and 10 µM.
`CCCCCC/C=C(\CC(=O)NNS(=O)(=O)c1ccc(-c2ccc(Br)cc2)cc1)C(=O)N[C@@H](Cc1c(-c2ccccc2)[nH]c2ccccc12)C(=O)NC`: the IC50 in test [3] was 0.732 µM; at Stromelysin-1 it was 0.174 µM; on Interstitial collagenase it was 2.04 µM; in test [1], 3.78 µM; in test [2], 1.27 µM.
Regarding `CNC(=O)[C@H](Cc1c[nH]c2ccccc12)NC(=O)[C@@H](CC(=O)NNS(=O)(=O)c1ccc(Cl)cc1)CC(C)C`, the figures for the IC50 (at Interstitial collagenase; in test [1]; in test [2]) were 0.29 µM, 0.19 µM and 0.018 µM, respectively.
Taken in the same sequence, the figures for `CNC(=O)[C@H](Cc1c[nH]c2ccccc12)NC(=O)[C@@H](CC(=O)NNS(=O)(=O)c1ccc(Oc2ccccc2)cc1)CC(C)C` were 0.11 µM, 2.8 µM and 0.045 µM.
Consider `CNC(=O)[C@H](Cc1c(-c2ccccc2)[nH]c2ccccc12)NC(=O)[C@@H](CC(=O)NNS(=O)(=O)c1ccc(-c2ccc(Br)cc2)cc1)CC(C)C`, for which the IC50 in test [3] was 0.018 µM; on Stromelysin-1, 0.053 µM; on Interstitial collagenase, 0.35 µM; in test [1], 1.24 µM; in test [2], 0.247 µM.
`CNC(=O)[C@H](Cc1c[nH]c2ccccc12)NC(=O)[C@@H](CC(=O)NNS(=O)(=O)c1ccc([N+](=O)[O-])cc1)CC(C)C`: the IC50 amounted to 0.49 µM at Interstitial collagenase, 1.5 µM in test [1] and 0.31 µM in test [2].
Regarding `CNC(=O)[C@H](Cc1c[nH]c2ccccc12)NC(=O)/C(=C/CCc1ccccc1)CC(=O)NNS(=O)(=O)c1ccc(-c2ccc(Br)cc2)cc1`, the IC50 in test [3] was determined as 1.25 µM; at Stromelysin-1, 3.86 µM; on Interstitial collagenase, 1.03 µM; in test [1], 0.105 µM; in test [2], 0.31 µM.
For the compound `CNC(=O)[C@H](Cc1c[nH]c2ccccc12)NC(=O)[C@@H](CC(=O)NNc1ccc(Cl)c(Cl)c1)CC(C)C`, the IC50 on Interstitial collagenase came out at 5.6 µM; in test [1], 1 µM; in test [2] it was 10 µM.
Taken in the same sequence, the figures for `CCCCCCCCCCCCCCCCS(=O)(=O)NNC(=O)C[C@@H](CC(C)C)C(=O)N[C@@H](Cc1c[nH]c2ccccc12)C(=O)NC` were 0.44 µM, 5.1 µM and 0.3 µM.
As to `CNC(=O)[C@H](Cc1c(-c2ccccc2)[nH]c2ccccc12)NC(=O)/C(=C/CCc1ccccc1)CC(=O)NNS(=O)(=O)c1ccc(-c2ccc(Br)cc2)cc1`, the IC50 in test [3] stood at 0.827 µM; at Stromelysin-1, 0.463 µM; at Interstitial collagenase, 1.07 µM; in test [2], 0.065 µM. The outcome in test [1] was inactive.
For `CNC(=O)[C@H](Cc1c[nH]c2ccccc12)NC(=O)[C@@H](CC(=O)NO)CC(C)C` [ILOMASTAT], the IC50 was determined as 0.026 µM at Stromelysin-1 and 0.0052 µM in test [1].
Regarding `CNC(=O)[C@H](Cc1c[nH]c2ccccc12)NC(=O)[C@@H](CC(=O)NNc1ccc(OC)cc1)CC(C)C`, the 50% inhibitory concentration (IC50) on Interstitial collagenase was 0.33 µM; in test [1] it was greater than 10 µM; in test [2], 10 µM.
With `CNC(=O)[C@H](Cc1c[nH]c2ccccc12)NC(=O)[C@@H](CC(=O)NNS(=O)(=O)c1ccc(-c2ccc(Br)cc2)cc1)CC(C)C`, the IC50 in test [3] worked out at 0.003 µM; at Stromelysin-1, 1.7 µM; on Interstitial collagenase, 0.03 µM; at Matrilysin it was 0.475 µM; in test [1], 17 µM; in test [2], 0.0098 µM. Moreover, the Ki in test [3] amounted to 0.0036 µM; on Stromelysin-1, 0.415 µM; on Matrilysin, 0.523 µM; in test [1], 1.9 µM; in test [2], 0.0085 µM.
On to `CNC(=O)[C@H](Cc1c[nH]c2ccccc12)NC(=O)[C@@H](CC(=O)NNS(=O)(=O)c1ccc(N2C(=O)CCC2=O)cc1)CC(C)C`, for which the IC50 was 0.0085 µM in test [3]; 0.92 µM on Stromelysin-1; 0.091 µM on Interstitial collagenase; 0.11 µM at Matrilysin; 0.72 µM in test [1]; 0.079 µM in test [2].
In the case of `CNC(=O)[C@H](Cc1c[nH]c2ccccc12)NC(=O)[C@@H](CC(=O)NNS(=O)(=O)c1ccc(C)cc1)CC(C)C`, the IC50 turned out to be 0.25 µM on Interstitial collagenase, 2.6 µM in test [1] and 0.024 µM in test [2]. In addition, the Ratio IC50 in the test filed under Homo sapiens came out at 10.
For the compound `CNC(=O)[C@H](Cc1c[nH]c2ccccc12)NC(=O)[C@@H](CC(=O)NNS(=O)(=O)c1ccccc1[N+](=O)[O-])CC(C)C`, the IC50 on Interstitial collagenase came to 0.85 µM; in test [1], 1.1 µM; in test [2], 0.32 µM.
Taken in the same sequence, the figures for `CCCCCCCCCCCCS(=O)(=O)NNC(=O)C[C@@H](CC(C)C)C(=O)N[C@@H](Cc1c[nH]c2ccccc12)C(=O)NC` were 0.98 µM, 9.7 µM and 1.4 µM.
Taken in the same sequence, the figures for `CNC(=O)[C@H](Cc1c[nH]c2ccccc12)NC(=O)[C@@H](CC(=O)NNc1ccc([N+](=O)[O-])cc1)CC(C)C` were greater than 10 µM, greater than 10 µM and 10 µM.
As to `CCCCCC/C=C(\CC(=O)NNS(=O)(=O)c1ccc(-c2ccc(Br)cc2)cc1)C(=O)N[C@@H](Cc1c[nH]c2ccccc12)C(=O)NC`, the IC50 in test [3] amounted to 2.56 µM; at Stromelysin-1 it was 2.54 µM; in test [2], 1.81 µM. For the same compound, in test [1], the result was inactive.
